Structures can show the parent of a compound that is named as a salt.
Assays:
PRA = conditions: ≥5 mg dose, CPH‐001 study; cited from earlier work
[1] = system: plasma active renin concentration (PRC); experiment: Plasma active renin concentration; type: in vivo, human
Method in brief: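 Healthy Japanese male volunteers (nonelderly 20‑45 y, elderly 65‑85 y) took test compound or placebo tablets orally once daily for 7 days, 30 min after starting breakfast with 200 mL water. Sodium-matched meals were given. Plasma active renin was measured by immunoradiometric assay at 1 h predose and 1, 2, 4, 6, 12 h postdose on days 1 and 7, 1 h predose on days 2‑6, and 23, 47, 71 h after the last dose.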

[2] = target: T1, plasma renin activity (PRA) (Homo sapiens, UniProt P00797); type: in vivo
T1 sequence (P00797 67-406): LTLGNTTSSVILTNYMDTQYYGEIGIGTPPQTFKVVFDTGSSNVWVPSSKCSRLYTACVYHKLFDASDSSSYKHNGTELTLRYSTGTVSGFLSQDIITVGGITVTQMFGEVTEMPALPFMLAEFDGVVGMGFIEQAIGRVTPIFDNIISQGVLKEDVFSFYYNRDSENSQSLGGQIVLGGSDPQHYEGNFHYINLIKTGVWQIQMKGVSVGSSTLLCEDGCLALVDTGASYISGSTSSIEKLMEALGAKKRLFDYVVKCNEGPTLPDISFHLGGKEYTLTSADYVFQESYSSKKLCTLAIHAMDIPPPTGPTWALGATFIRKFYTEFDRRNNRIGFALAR

[3] = Safety evaluation: adverse events, vital signs, weight, ECG, laboratory tests; type: in vivo, human
[4] = Plasma pharmacokinetics after multiple oral administrations of imarikiren; type: in vivo, human
Method in brief: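 Healthy males (nonelderly 20–45 y, elderly 65–85 y) took test compound or placebo tablets orally once daily for 7 days (80 or 160 mg). Fluids were withheld from 2 h pre-dose to 4 h post-dose. Plasma parent and metabolite were measured by HPLC‑MS/MS, with noncompartmental analysis on actual sampling times. Accumulation = 100 × AUC0‑tau day 7/day 1. Age effect: elderly−nonelderly difference in ln AUC0‑tau and Cmax, day 7, with 90%/95% CI.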

[5] = dose of up to 200 mg, healthy nonelderly adult male subjects, CPH‐001; cited from earlier work
[6] = single‐dose administration; cited from earlier work
[7] = system: plasma angiotensin II concentration (AII); experiment: Plasma angiotensin II concentration; type: in vivo, human
Method in brief: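 Double-blind, placebo-controlled once-daily oral tablet dosing for 7 days in healthy Japanese men (nonelderly 20‑45 y, elderly 65‑85 y), given 30 min after starting breakfast with 200 mL water, with uniform meals. Plasma angiotensin II was measured by radioimmunoassay at 1 h predose and 1‑12 h postdose on days 1 and 7, predose on days 2‑6, and up to 71 h after the last dose.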

[8] = imarikiren 80 mg once daily 7 days, elderly (n = 9)
[9] = imarikiren 80 mg once daily 7 days, nonelderly (n = 9)
[10] = imarikiren 80 mg, nonelderly (2 of 9 subjects)
[11] = imarikiren 160 mg once daily 7 days, nonelderly (n = 9)
[12] = imarikiren 80 mg, day 7, Cohort 3 vs Cohort 1
[13] = imarikiren 80 mg, nonelderly, listed as imarikiren
[14] = imarikiren 160 mg, nonelderly, listed as imarikiren

In the case of `COCCCCn1c(C(=O)N(CC(C)C)[C@@H]2CNC[C@H](C(=O)N3CCOCC3)C2)nc2ccccc21` [Imarikiren, Imarikiren hydrochloride], the “Inhibition of PRA after single oral administration” value (PRA) is listed as “completely inhibited PRA”, the “Change from baseline in PRC, mean (SD)” value ([1]; imarikiren 80 mg oral once daily, elderly, Day 2 (–1 hr)) is listed as 78.3 (72.3) pg/mL and the “Change from baseline in PRC, mean (SD)” value ([1]; imarikiren 80 mg oral once daily, elderly, Day 7 (23 hrs)) is listed as 154.4 (168.0) pg/mL. The “Change from baseline in PRC, mean (SD)” value ([1]; imarikiren 80 mg oral once daily, nonelderly, Day 2 (–1 hr)) was 169.3 (140.9) pg/mL, the “Change from baseline in PRC, mean (SD)” value ([1]; imarikiren 80 mg oral once daily, nonelderly, Day 7 (23 hrs)) was 247.1 (130.1) pg/mL and the “Change from baseline in PRC, mean (SD)” value ([1]; imarikiren 160 mg oral once daily, nonelderly, Day 2 (–1 hr)) was 129.5 (106.8) pg/mL. The “Change from baseline in PRC, mean (SD)” value ([1]; imarikiren 160 mg oral once daily, nonelderly, Day 7 (23 hrs)) was 487.3 (264.9) pg/mL, the “Time after the last administration for which inhibition of PRA was maintained” value ([2]; 80 mg (nonelderly and elderly) and 160 mg (nonelderly), once daily for 7 days) was “at least 71 hours” and the “PRA inhibition with multiple dosing” value ([2]; for 7 days, sustained for nearly 3 days after the last administration) was “complete inhibition”. For the same compound, the “Overall safety and tolerability” value ([3]; 80 or 160 mg for 7 days nonelderly, 80 mg elderly) was “safe and well tolerated”, the “Intensity of TEAEs” value ([3]; all TEAEs, with the exception of moderate urticaria in 1 nonelderly subject (80 mg)) was “mild in intensity” and the “Changes in ECG parameters” value ([3]; all cohorts) was “No obvious changes”. The “Serious TEAEs and deaths” value ([3]; all cohorts, during the study) was “no serious TEAEs and no deaths”, the “TEAEs reported, subjects” value ([3]; all nonelderly subjects who received imarikiren) was 22.2% and the “TEAEs related to the study drug, subjects” value (shortened to “TEAEs related”) ([3]; all nonelderly subjects who received imarikiren (3 of 18 subjects)) was 16.7%. For the same compound, the “Subjects with any TEAEs” value [3, 8] was 3 (33.3) n (%), the “TEAE: Alanine aminotransferase increased” value [3, 8] was 1 (11.1) n (%) and the “TEAE: Aspartate aminotransferase increased” value [3, 8] was 1 (11.1) n (%). For the same compound, the “TEAE: Blood creatinine phosphokinase increased” value [3, 8] was 0 n (%), the “TEAE: Blood triglycerides increased” value [3, 8] was 0 n (%) and the “TEAE: Diarrhea” value [3, 8] was 1 (11.1) n (%). The “TEAE: Eye disorders” value [3, 8] was 0 n (%), the “TEAE: Feeling hot” value [3, 8] was 0 n (%) and the “TEAE: Gastrointestinal disorders” value [3, 8] was 1 (11.1) n (%). The “TEAE: General disorders and administration site conditions” value [3, 8] was 0 n (%), the “TEAE: Headache” value [3, 8] was 1 (11.1) n (%) and the “TEAE: Investigations” value [3, 8] was 2 (22.2) n (%). The “TEAE: Nervous system disorders” value [3, 8] was 1 (11.1) n (%), the “TEAE: Pruritus” value [3, 8] was 0 n (%) and the “TEAE: Skin and subcutaneous tissue disorders” value [3, 8] was 0 n (%). The “TEAE: Urticaria” value [3, 8] was 0 n (%), the “TEAE: Vision blurred” value [3, 8] was 0 n (%) and the “TEAE: White blood cell count decreased” value [3, 8] was 1 (11.1) n (%). For the same compound, the “TEAE: White blood cell count increased” value [3, 8] was 0 n (%), the “Subjects with any TEAEs” value [3, 9] was 2 (22.2) n (%) and the “TEAE: Alanine aminotransferase increased” value [3, 9] was 0 n (%). The “TEAE: Aspartate aminotransferase increased” value [3, 9] was 0 n (%), the “TEAE: Blood creatinine phosphokinase increased” value [3, 9] was 0 n (%) and the “TEAE: Blood triglycerides increased” value [3, 9] was 0 n (%). For the same compound, the “TEAE: Diarrhea” value [3, 9] was 0 n (%), the “TEAE: Eye disorders” value [3, 9] was 0 n (%) and the “TEAE: Feeling hot” value [3, 9] was 1 (11.1) n (%). For the same compound, the “TEAE: Gastrointestinal disorders” value [3, 9] was 0 n (%), the “TEAE: General disorders and administration site conditions” value [3, 9] was 1 (11.1) n (%) and the “TEAE: Headache” value [3, 9] was 0 n (%). For the same compound, the “TEAE: Investigations” value [3, 9] was 1 (11.1) n (%), the “TEAE: Nervous system disorders” value [3, 9] was 0 n (%) and the “TEAE: Pruritus” value [3, 9] was 1 (11.1) n (%). For the same compound, the “TEAE: Skin and subcutaneous tissue disorders” value [3, 9] was 2 (22.2) n (%), the “TEAE: Urticaria” value [3, 9] was 1 (11.1) n (%) and the “TEAE: Vision blurred” value [3, 9] was 0 n (%). The “TEAE: White blood cell count decreased” value [3, 9] was 0 n (%), the “TEAE: White blood cell count increased” value [3, 9] was 1 (11.1) n (%) and the “TEAEs related” value ([3]; imarikiren 80 mg, elderly (2 of 9 subjects)) was 22.2%. For the same compound, the “TEAEs reported, subjects” value ([3]; imarikiren 80 mg, elderly (3 of 9 subjects)) was 33.3%, the “TEAEs related” value [3, 10] was 22.2% and the “TEAEs reported, subjects” value [3, 10] was 22.2%. The “Subjects with any TEAEs” value [3, 11] was 2 (22.2) n (%), the “TEAE: Alanine aminotransferase increased” value [3, 11] was 2 (22.2) n (%) and the “TEAE: Aspartate aminotransferase increased” value [3, 11] was 0 n (%). The “TEAE: Blood creatinine phosphokinase increased” value [3, 11] was 0 n (%), the “TEAE: Blood triglycerides increased” value [3, 11] was 0 n (%) and the “TEAE: Diarrhea” value [3, 11] was 0 n (%). The “TEAE: Eye disorders” value [3, 11] was 0 n (%), the “TEAE: Feeling hot” value [3, 11] was 0 n (%) and the “TEAE: Gastrointestinal disorders” value [3, 11] was 0 n (%). The “TEAE: General disorders and administration site conditions” value [3, 11] was 0 n (%), the “TEAE: Headache” value [3, 11] was 0 n (%) and the “TEAE: Investigations” value [3, 11] was 2 (22.2) n (%). The “TEAE: Nervous system disorders” value [3, 11] was 0 n (%), the “TEAE: Pruritus” value [3, 11] was 0 n (%) and the “TEAE: Skin and subcutaneous tissue disorders” value [3, 11] was 0 n (%). For the same compound, the “TEAE: Urticaria” value [3, 11] was 0 n (%), the “TEAE: Vision blurred” value [3, 11] was 0 n (%) and the “TEAE: White blood cell count decreased” value [3, 11] was 0 n (%). The “TEAE: White blood cell count increased” value [3, 11] was 0 n (%), the “TEAEs related” value ([3]; imarikiren 160 mg, nonelderly (1 of 9 subjects)) was 11.1% and the “TEAEs reported, subjects” value ([3]; imarikiren 160 mg, nonelderly (2 of 9 subjects)) was 22.2%. For the same compound, the “Change in mean blood pressure” value ([3]; imarikiren groups, day 7 compared with baseline) was “decrease in mean blood pressure”, the Tmax ([4]; human, plasma, oral, 160 mg, median time to reach the maximum observed plasma concentration (Tmax), nonelderly subjects, all groups (80 and 160 mg), days 1 and 7) was 1 to 2 h and the “CL/F, mean (SD)” value ([4]; imarikiren 80 mg oral once daily, elderly, Day 1) was 15.2 (4.6) L/hr. The “CL/F, mean (SD)” value ([4]; imarikiren 80 mg oral once daily, elderly, Day 7) was 14.1 (3.4) L/hr, the “CL/F, mean (SD)” value ([4]; imarikiren 80 mg oral once daily, nonelderly, Day 1) was 19.6 (3.6) L/hr and the “CL/F, mean (SD)” value ([4]; imarikiren 80 mg oral once daily, nonelderly, Day 7) was 21.5 (5.6) L/hr. For the same compound, the “AUC0‐tau higher in elderly than in nonelderly subjects” value [4, 12] was 52%, the “Cmax higher in elderly than in nonelderly subjects” value [4, 12] was 39% and the “Accumulation index (AUC) percentage (100 × AUC0‐tau day 7/AUC0‐inf day 1), mean (SD)” value (from here on “Accumulation index (AUC) percentage … (SD)”) ([4]; imarikiren 80 mg, nonelderly) was 94.4 (21.8) %. The “Accumulation index (t1/2) percentage, mean (SD)” value ([4]; imarikiren 80 mg, nonelderly) was 116.4 (39.1) %, the “R(AUC), AUC accumulation factor percentage (100 × AUC0‐tau day 7/AUC0‐tau day 1), mean (SD)” value ([4]; imarikiren 80 mg, nonelderly) was 106.4 (22.4) % and the “Accumulation index (AUC) percentage … (SD)” value [4, 13] was 94.4%. The “R(AUC), AUC accumulation factor percentage (100 × AUC0‐tau day 7/AUC0‐tau day 1), mean (SD)” value [4, 13] was 106.4%, the “CL/F, mean (SD)” value ([4]; imarikiren 160 mg oral once daily, nonelderly, Day 1) was 19.7 (5.1) L/hr and the “CL/F, mean (SD)” value ([4]; imarikiren 160 mg oral once daily, nonelderly, Day 7) was 17.6 (3.3) L/hr. The “Accumulation index (AUC) percentage … (SD)” value ([4]; imarikiren 160 mg, nonelderly) was 114.2 (30.0) %, the “Accumulation index (t1/2) percentage, mean (SD)” value ([4]; imarikiren 160 mg, nonelderly) was 119.7 (34.3) % and the “R(AUC), AUC accumulation factor percentage (100 × AUC0‐tau day 7/AUC0‐tau day 1), mean (SD)” value ([4]; imarikiren 160 mg, nonelderly) was 123.0 (32.6) %. The “Accumulation index (AUC) percentage … (SD)” value [4, 14] was 114.2%, the “R(AUC), AUC accumulation factor percentage (100 × AUC0‐tau day 7/AUC0‐tau day 1), mean (SD)” value [4, 14] was 123.0% and the “Plasma concentration reached steady state (based on trough concentration)” value ([4]; multiple oral administration of 80 mg and 160 mg, nonelderly) was no more than 7 days. The “Tolerability of single dose” value [5] was “good tolerability”, the “Food effect on the PK” value [6] was “minimal effect” and the “Change from baseline in AII” value ([7]; 80 mg, elderly, any time) was “no changes from baseline”. For the same compound, the “Change from baseline in AII” value ([7]; 160 mg, nonelderly, days 1 through 7) was “decreased from baseline”.

— article PMC6175367 (Journal of Clinical Pharmacology, 2018)
